Results pooled from the literature.
Lines come from different studies, so protocols differ.
Target: Serine/threonine-protein kinase haspin (HASPIN, Homo sapiens, UniProt Q8TF76)
Sequence (Q8TF76 1-798, as in one of the studies): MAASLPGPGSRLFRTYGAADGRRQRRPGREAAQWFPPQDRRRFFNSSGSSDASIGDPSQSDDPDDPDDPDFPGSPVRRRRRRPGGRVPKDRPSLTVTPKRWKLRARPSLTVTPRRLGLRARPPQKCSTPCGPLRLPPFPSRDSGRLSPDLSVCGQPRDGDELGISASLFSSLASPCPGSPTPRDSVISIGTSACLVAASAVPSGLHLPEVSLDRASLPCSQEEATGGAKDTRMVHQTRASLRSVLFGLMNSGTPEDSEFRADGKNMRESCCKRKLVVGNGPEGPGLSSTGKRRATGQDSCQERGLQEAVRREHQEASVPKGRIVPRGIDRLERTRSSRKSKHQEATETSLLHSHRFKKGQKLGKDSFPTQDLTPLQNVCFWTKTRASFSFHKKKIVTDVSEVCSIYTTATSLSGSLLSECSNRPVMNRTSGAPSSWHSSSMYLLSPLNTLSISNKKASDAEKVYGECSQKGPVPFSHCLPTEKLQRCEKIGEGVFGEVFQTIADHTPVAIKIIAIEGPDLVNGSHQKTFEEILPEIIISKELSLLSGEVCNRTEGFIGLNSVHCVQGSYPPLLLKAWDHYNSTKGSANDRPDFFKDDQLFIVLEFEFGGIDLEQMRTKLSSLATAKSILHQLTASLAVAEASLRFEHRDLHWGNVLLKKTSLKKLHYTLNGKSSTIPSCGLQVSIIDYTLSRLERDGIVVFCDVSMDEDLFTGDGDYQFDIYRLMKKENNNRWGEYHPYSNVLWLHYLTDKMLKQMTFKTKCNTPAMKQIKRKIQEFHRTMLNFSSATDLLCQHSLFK

C[C@@H]1CCN(c2nccc(-c3cnn4ncccc34)n2)C1
remaining binding (binding; 1 µM): 2%

CCC(=O)N[C@@H]1CC[C@H](C(=O)N(C)c2ccc(-c3nc4ccccc4o3)cc2)C1
remaining binding (cell-free assay; competition with immobilised ligand; 1 µM): 100%

O=C(Nc1c[nH]nc1C(=O)NC1CCNCC1)c1cc(F)cc(F)c1
remaining binding (binding; competition with immobilised ligand; 1 µM): 96%

CSc1cccnc1N1CCN(Cc2nc3ccccc3[nH]2)CC1
remaining binding (cell-free assay; competition with immobilised ligand; 1 µM): 100%

Cc1cnc(Nc2ccc(C(=O)N3CCC(N4CCCC4)CC3)cc2)nc1-c1cc2ccccc2s1
remaining binding (binding; competition with immobilised ligand; 1 µM): 83%

CCS(=O)(=O)c1cc2cc(C[C@@](O)(CC(C)(C)c3ccc(F)cc3C(N)=O)C(F)(F)F)[nH]c2cn1
remaining binding (cell-free assay; competition with immobilised ligand; 1 µM): 80%

C[C@@H](c1ccc(-n2cnc3c(N)ncnc32)cc1)N1CCc2nn(C)c(Cc3ccccc3)c2C1=O
remaining binding (binding; competition with immobilised ligand; 0.1 µM): 79%

N[C@H]1CCN(c2nccc(-c3cnn4ncccc34)n2)C1
remaining binding (binding; 1 µM): 0.4%

CNC(=O)[C@@H]1CC[C@@H](n2c(-c3ccc4cnccc4c3)nc3ccc(C(=O)NCc4cccc(C(N)=O)c4)cc32)C1
remaining binding (binding; competition with immobilised ligand; 1 µM): 99%

COc1ccnn2ncc(-c3ccnc(N(C)C)n3)c12
remaining binding (binding; 1 µM): 1.8%

COc1ncc2cc3ccccc3nc2c1C#N
remaining binding (cell-free assay; competition with immobilised ligand; 5 µM): 51%

Cn1nc(C(F)(F)F)cc1-c1cnc(N2CCc3cc(S(=O)(=O)Nc4c(F)cc(Cl)cc4F)cc(N4CCCC4=O)c32)nc1
remaining binding (cell-free assay; competition with immobilised ligand; 1 µM): 68%

c1cncc(-c2cccc(Nc3nccc(NC4CCCCC4)n3)c2)c1
remaining binding (binding; competition with immobilised ligand; 10 µM): 23%

O=C(c1ccc(Nc2ncc(Cl)c(-c3ccc(Cl)s3)n2)cc1)N1CCC(N2CCCC2)CC1
remaining binding (binding; competition with immobilised ligand; 1 µM): 39%

CC(=O)N1CCC(c2ccc(C(=O)NC3=NCCN3)cc2C(F)(F)F)CC1
remaining binding (cell-free assay; competition with immobilised ligand; 1 µM): 78%

CCN1CCN(Cc2ccc(C(=O)Nc3ccc(C)c(Oc4ccc5c(c4)CC(=O)N5)c3)cc2C(F)(F)F)CC1
remaining binding (binding; competition with immobilised ligand; 1 µM): 100%

CN(C)c1nccc(-c2cnc3ncccn23)n1
remaining binding (binding; 1 µM): 2.8%

NS(=O)(=O)c1cc(NC(=O)Cc2ccccc2)ccc1Oc1cccc(Cl)c1
remaining binding (cell-free assay; competition with immobilised ligand; 1 µM): 100%

c1cnn2ncc(-c3ccnc(N4CCC45COC5)n3)c2c1
remaining binding (binding; 1 µM): 0.6%

O=C(c1ccc(Nc2ncc(Cl)c(-c3cc4ccccc4s3)n2)cc1)N1CCC(N2CCCC2)CC1
remaining binding (binding; competition with immobilised ligand; 1 µM): 67%

CN(C)c1ncc(F)c(-c2cnn3ncccc23)n1
remaining binding (binding; 1 µM): 37%

Cc1cc(NC(=O)c2cccc(S(F)(F)(F)(F)F)c2)cc(-n2ccn3nc(-c4cccnc4)cc23)c1
remaining binding (cell-free assay; competition with immobilised ligand; 1 µM): 70.9%
